Source: ChEMBL document CHEMBL1772966, “3,5-Bis(benzylidene)-1-[3-(2-hydroxyethylthio)propanoyl]piperidin-4-ones: a novel cluster of potent tumor-selective cytotoxins” (J Med Chem, 2011)
Active and inactive are the calls of the source. The rule behind the calls is not given here.

Legend:
CCRF-CEM [1] = experiment: Anticancer activity against human CEM cells after 72 hrs; type: functional, cell-based
Mus musculus [2] = experiment: Toxicity in mouse assessed as mortality at 30 to 300 mg/kg, ip after 0.5 to 4 hrs; type: organism-based; design: dose 30-300 mg/kg, route intraperitoneal; conditions: in vivo
Procedure, shortened: (§1)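 Mice dosed intraperitoneally at 30, 100 and 300 mg/kg; animals observed for deaths and neurological deficit at 0.5 and 4 h after injection.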

[3] = Anticancer activity against human Molt4/C8 cells after 72 hrs; type: functional, cell-based; conditions: MOLT-4, 72 h
Mus musculus [4] = experiment: Neurotoxicity in mouse at 30 to 300 mg/kg, ip after 0.5 hrs by rotarod method; type: toxicity, organism-based; design: dose 30-300 mg/kg, route intraperitoneal; conditions: in vivo
Procedure, shortened: (§2)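 Mice given 30, 100 and 300 mg/kg by intraperitoneal injection; animals scored for mortality and neurotoxicity at 0.5 and 4 h after dosing.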

L1210 [5] = experiment: Anticancer activity against mouse L1210 cells after 48 hrs; type: functional, cell-based; conditions: L1210, 48 h
Mus musculus [6] = experiment: Neurotoxicity in mouse at 30 to 300 mg/kg, ip after 0.5 to 4 hrs by rotarod method; type: toxicity, organism-based; design: dose 30-300 mg/kg, route intraperitoneal; conditions: in vivo; procedure, shortened: as §1
[7] = Cytotoxicity against human HGF cells after 48 hrs; type: cell-based
HSC-3 [8] = experiment: Selectivity index, ratio of average CC50 for normal human cell line to CC50 for human HSC3 cells
HL-60 [9] = experiment: Selectivity index, ratio of average CC50 for normal human cell line to CC50 for human HL-60 cells
Rattus norvegicus [10] = experiment: Neurotoxicity in rat at 50 mg/kg, po measured upto 4 hrs by rotarod method; type: toxicity, organism-based; design: dose 50 mg/kg, route oral; conditions: in vivo
Procedure, shortened: (§3)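 Rats given a single oral dose of 50 mg/kg; monitored intermittently over 4 h for fatalities and neurological deficit.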

HSC-4 [11] = experiment: Selectivity index, ratio of average CC50 for normal human cell line to CC50 for human HSC4 cells
HSC-2 [12] = experiment: Selectivity index, ratio of average CC50 for normal human cell line to CC50 for human HSC2 cells
HSC-3 [13] = experiment: Cytotoxicity against human HSC3 cells after 48 hrs; type: functional; conditions: HSC-3, 48 h
Rattus norvegicus [14] = experiment: Toxicity in rat assessed as mortality at 50 mg/kg, po measured upto 4 hrs; type: organism-based; design: dose 50 mg/kg, route oral; conditions: in vivo; procedure, shortened: as §3
HSC-4 [15] = experiment: Cytotoxicity against human HSC4 cells after 48 hrs; type: functional; conditions: HSC-4, 48 h
[16] = Cytotoxicity against human HPC cells after 48 hrs; type: cell-based
HSC-2 [17] = experiment: Cytotoxicity against human HSC2 cells after 48 hrs; type: functional; conditions: HSC-2, 48 h
[18] = Cytotoxicity against human HPLF cells after 48 hrs; type: cell-based
CCRF-CEM [19] = experiment: Ratio of melphalan IC50 to compound IC50 for human CEM cells; type: functional
HL-60 [20] = experiment: Cytotoxicity against human HL60 cells after 48 hrs; type: functional; conditions: HL-60, 48 h
COLO 205 = experiment: Anticancer activity against human COLO205 cells; type: functional, cell-based
HL-60 [21] = experiment: Induction of mitochondrial pathway-dependent apoptosis in human HL60 cells assessed as DNA fragmentation at 0.5 to 8 uM after 6 hrs by agarose gel electrophoresis; type: functional, cell-based
Procedure, shortened: (§4)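 Cells exposed 6 h to a range of concentrations; a UV-irradiated comparison was given 1 min of UV. Treated and control cells were then held 3 h in regular culture medium, after which DNA was extracted and run on 2% agarose gel electrophoresis.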

HCT-15 = experiment: Anticancer activity against human HCT15 cells; type: functional, cell-based
SW-620 = experiment: Anticancer activity against human SW620 cells; type: functional, cell-based
HCC 2998 = experiment: Anticancer activity against human HCC2998 cells; type: functional, cell-based
KM12 = experiment: Anticancer activity against human KM12 cells; type: functional, cell-based
CCRF-CEM [22] = experiment: Anticancer activity against human CCRF-CEM cells; type: functional, cell-based
L1210 [23] = experiment: Ratio of melphalan IC50 to compound IC50 for mouse L1210 cells; type: functional
MOLT-4 = experiment: Ratio of melphalan IC50 to compound IC50 for human Molt4/C8 cells; type: functional
HSC-2 [24] = experiment: Induction of mitochondrial pathway-dependent apoptosis in human HSC2 cells assessed as caspase 3 activation at 1 to 3 uM; type: functional, cell-based
Procedure, shortened: (§5)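 Caspase-3 activity measured in lysates of treated HL-60 and HSC-2 cells: 100 μg protein per assay, incubated 2 h with the substrate. Mean ± SD of three experiments.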

HL-60 [25] = experiment: Induction of mitochondrial pathway-dependent apoptosis in human HL60 cells assessed as caspase 3 activation at 1 to 3 uM; type: functional, cell-based; procedure, shortened: as §5
HL-60 [26] = experiment: Anticancer activity against human HL60 cells; type: functional, cell-based
HSC-2 [27] = experiment: Induction of mitochondrial pathway-dependent apoptosis in human HSC2 cells assessed as DNA fragmentation at 0.5 to 8 uM after 6 hrs by agarose gel electrophoresis; type: functional, cell-based; procedure, shortened: as §4
K562 = experiment: Anticancer activity against human K562 cells; type: functional, cell-based
HT-29 = experiment: Anticancer activity against human HT-29 cells; type: functional, cell-based
RPMI-8226 = experiment: Anticancer activity against human RPMI8226 cells; type: functional, cell-based
HCT-116 = experiment: Anticancer activity against human HCT116 cells; type: functional, cell-based
Mus musculus [28] = experiment: Neurotoxicity in mouse at 30 to 300 mg/kg, ip after 4 hrs by rotarod method; type: toxicity, organism-based; design: dose 30-300 mg/kg, route intraperitoneal; conditions: in vivo; procedure, shortened: as §2

| SMILES | IC50 (CCRF-CEM [1]) | Activity (Mus musculus [2]) | IC50 [3] | IC50 (L1210 [5]) | Activity (Mus musculus [6]) | CC50 at 48 h [7] | Ratio (HSC-3 [8]) | Ratio (HL-60 [9]) | Ratio (HSC-4 [11]) | Ratio (HSC-2 [12]) | CC50 (HSC-3 [13]) | CC50 (HSC-4 [15]) | CC50 at 48 h [16] | CC50 (HSC-2 [17]) | CC50 at 48 h [18] | Ratio IC50 (CCRF-CEM [19]) | CC50 (HL-60 [20]) | IC50 (COLO 205) | IC50 (HCT-15) | IC50 (SW-620) | also measured |
| --- | --- | --- | --- | --- | --- | --- | --- | --- | --- | --- | --- | --- | --- | --- | --- | --- | --- | --- | --- | --- | --- |
| COc1ccc(/C=C2\CN(C(=O)CCSCCS)C/C(=C\c3ccc(OC)cc3)C2=O)cc1 | 3200 nM | Non-toxic | 2770 nM | 10900 nM | – | – | – | – | – | – | – | – | – | – | – | – | – | – | – | – | Activity (Mus musculus [4]): Toxic |
| O=C1/C(=C/c2ccc([N+](=O)[O-])cc2)CN(C(=O)CCSCCS(=O)(=O)O)C/C1=C\c1ccc([N+](=O)[O-])cc1 | 7440 nM | Non-toxic | 6980 nM | 11400 nM | Non-toxic | – | – | – | – | – | – | – | – | – | – | – | – | – | – | – | – |
| Cc1ccc(/C=C2\CN(C(=O)CCSCCO)C/C(=C\c3ccc(C)cc3)C2=O)cc1 | 1100 nM | Non-toxic | 1850 nM | 5910 nM | Non-toxic | 9100 nM | 4.9 | 4 | 6.9 | 9.4 | 1700 nM | 1200 nM | 7500 nM | 890 nM | 8400 nM | 2.3 | 2100 nM | – | – | – | Activity (Rattus norvegicus [10]): Non-toxic; Activity (Rattus norvegicus [14]): Non-toxic |
| O=C1/C(=C/c2ccc(Cl)cc2)CN(C(=O)CCSCCO)C/C1=C\c1ccc(Cl)cc1 | 690 nM | Non-toxic | 420 nM | 6470 nM | Non-toxic | 8300 nM | 8.3 | 8 | 15.8 | 17.1 | 970 nM | 510 nM | 7200 nM | 470 nM | 8600 nM | 3.6 | 1000 nM | 460 nM | 260 nM | 170 nM | Activity (HL-60 [21]): Active; IC50 (HCC 2998): 1100 nM; IC50 (KM12): 190 nM; IC50 (CCRF-CEM [22]): 210 nM; Ratio IC50 (L1210 [23]): 43; Ratio IC50 (MOLT-4): 7.6; Activity (HSC-2 [24]): Active; Activity (HL-60 [25]): Active; IC50 (HL-60 [26]): 320 nM; Activity (HSC-2 [27]): Active; IC50 (K562): 100 nM; IC50 (HT-29): 260 nM; IC50 (RPMI-8226): 80 nM; IC50 (HCT-116): 170 nM |
| COc1ccc(/C=C2\CN(C(=O)CCSCCS(=O)(=O)O)C/C(=C\c3ccc(OC)cc3)C2=O)cc1 | 199000 nM | Non-toxic | 156000 nM | 227000 nM | – | – | – | – | – | – | – | – | – | – | – | – | – | > 100000 nM | > 100000 nM | 38000 nM | Activity (Mus musculus [28]): Toxic; IC50 (HCC 2998): 30900 nM; IC50 (KM12): 30200 nM; IC50 (CCRF-CEM [22]): > 100000 nM; IC50 (HL-60 [26]): > 100000 nM; IC50 (K562): 55000 nM; IC50 (HT-29): 41700 nM; Activity (Mus musculus [4]): Toxic; IC50 (RPMI-8226): 24500 nM; IC50 (HCT-116): 33100 nM |
| COc1ccc(/C=C2\CN(C(=O)CCSCCO)C/C(=C\c3ccc(OC)cc3)C2=O)cc1 | 3510 nM | Non-toxic | 1660 nM | 19600 nM | Non-toxic | 17000 nM | 4.8 | 4.9 | 6.5 | 6.5 | 3300 nM | 2400 nM | 14000 nM | 2410 nM | 16000 nM | 6.6 | 3200 nM | 2510 nM | 2190 nM | 2140 nM | IC50 (HCC 2998): 2000 nM; IC50 (KM12): 1980 nM; IC50 (CCRF-CEM [22]): 470 nM; Ratio IC50 (L1210 [23]): 6.6; Ratio IC50 (MOLT-4): 2; IC50 (HL-60 [26]): 1700 nM; IC50 (K562): 2880 nM; IC50 (HT-29): 2400 nM; IC50 (RPMI-8226): 330 nM; IC50 (HCT-116): 1510 nM |
| O=C1/C(=C/c2ccccc2)CN(C(=O)CCSCCO)C/C1=C\c1ccccc1 | 570 nM | – | 660 nM | 3800 nM | – | 17000 nM | 5.3 | 8.7 | 11.3 | 9.2 | 2800 nM | 1300 nM | 14000 nM | 1600 nM | 13000 nM | 4.3 | 1700 nM | – | – | – | Ratio IC50 (MOLT-4): 4.9 |
